Experimental data reported in paper PMC3825517 (Nature structural & molecular biology, 2013).

Columns and labels:
DinF-BH [1] = molecular target: T1, DinF-BH (Halalkalibacterium halodurans, UniProt Q9KAX3); test: Fluorescence polarization assay of R6G binding to purified DinF-BH; design: species or system Bacillus halodurans
T1 sequence (Q9KAX3 1-464): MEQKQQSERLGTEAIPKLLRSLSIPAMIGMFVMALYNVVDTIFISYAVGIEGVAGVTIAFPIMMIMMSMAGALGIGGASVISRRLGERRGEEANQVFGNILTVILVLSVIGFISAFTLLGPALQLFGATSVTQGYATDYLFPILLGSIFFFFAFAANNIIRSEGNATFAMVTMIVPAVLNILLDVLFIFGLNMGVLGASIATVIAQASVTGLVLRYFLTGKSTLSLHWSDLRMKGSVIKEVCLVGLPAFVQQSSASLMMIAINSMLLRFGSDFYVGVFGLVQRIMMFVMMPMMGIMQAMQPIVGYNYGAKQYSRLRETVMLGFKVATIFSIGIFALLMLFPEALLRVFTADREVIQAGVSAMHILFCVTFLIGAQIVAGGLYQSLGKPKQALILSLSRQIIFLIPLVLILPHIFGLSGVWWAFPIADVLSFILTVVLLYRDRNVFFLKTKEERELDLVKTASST

DinF-BH D40N mutant = molecular target: T2, DinF-BH D40N mutant (Halalkalibacterium halodurans, UniProt Q9KAX3, D40N); test: Fluorescence polarization assay of R6G binding to purified D40N mutant; design: species or system Bacillus halodurans
T2 sequence (Q9KAX3 1-464 D40N): T1 sequence (Q9KAX3 1-464)
In short: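 Each protein concentration was read after a 10-min incubation. Kd comes from the binding isotherm, three titrations, SD. For pH dependence the binding solutions spanned pH 5.5–9.0, fitted to Kd = (1 + [H+]/Ki)Kmin.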

DinF-BH [2] = molecular target: T1, DinF-BH; test: Fluorescence measurement of H+-release upon drug binding; type: biochemical, Bacillus halodurans; conditions: 4 μM protein, 250 μM TPP, fluoresceine pH indicator, repeated three times
In short: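 Purified transporter was dialysed against 10% (vol/vol) glycerol, 50 mM NaCl and 0.03% (wt/vol) DDM, then diluted to 4 μM in the same buffer with 2 μM fluoresceine as pH indicator. The sample was stirred, and fluorescence was read at excitation 494 nm and emission 521 nm. TPP was added to 250 μM. Three repeats.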

DinF-BH [3] = molecular target: T1, DinF-BH; test: Drug-H+ antiport assay in everted membrane vesicles containing DinF-BH; type: biochemical, Bacillus halodurans; conditions: 250 μM TPP, acridine orange fluorescence
NorM-NG = test: Drug-H+ antiport assay in everted membrane vesicles containing NorM-NG; type: biochemical, Neisseria gonorrhoeae; conditions: 250 μM TPP, acridine orange fluorescence

Compound: CC/N=c1\cc2oc3cc(NCC)c(C)cc3c(-c3ccccc3C(=O)OCC)c-2cc1C [R6G, rhodamine 6G]
- Kd (DinF-BH [1]): 3.1 ± 0.4 µM
- Kd (DinF-BH D40N mutant): 107 ± 4.1 µM

Compound: c1ccc([P+](c2ccccc2)(c2ccccc2)c2ccccc2)cc1 [TPP, tetraphenylphosphonium]
- stoichiometry of H+ released per DinF-BH upon drug binding (DinF-BH [2]): 1.00 ± 0.07 H^+ per DinF-BH
- H+ efflux (fluorescence dequenching) on addition of substrate, DinF-BH vesicles (DinF-BH [3]): elicited efflux of H^+
- H+ efflux (fluorescence dequenching) on addition of substrate, NorM-NG vesicles (NorM-NG): no response

Compound: C(=NC1CCCCC1)=NC1CCCCC1 [dicyclohexylcarbodiimide]
- effect of treatment of DinF-BH on the binding of R6G (DinF-BH [1]; treatment of DinF-BH with the chemical): abolished the binding of R6G
